A selection: hits, their analogues and other compounds. The true share with any hit is near 1.9%.
LMPTP block – blocks human LMPTP phosphatase. hit rate 0.22% among 360,000. recombinant LMPTP-A, OMFP fluorogenic substrate, fluorescence intensity. inhibition, % at 20 µM. P24666. AID 651560;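 active means compounds that cut the enzyme signal by at least half of the control window in the single-dose screen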
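Test system: LMPTP-A phosphatase enzyme. Amount: LMPTP-A at 0.625 nM final in the reaction. Reagent: OMFP substrate, 400 µM final. Times: 50 min at room temperature. Signal: endpoint fluorescence intensity from OMFP dephosphorylation. Read-out basis: % inhibition. Benchmarks: no-enzyme and uninhibited controls.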
SUMO1-SIM PPI – modulators of human SUMO1-mediated protein-protein interactions. P63165. SUMO1 binding to a labelled peptide, TR-FRET, 1 h. inhibition, % at 20 µM. hit rate 0.33% among 360,000; in the data active means inhibition above about 37%
STEP block – blocks human striatal-enriched tyrosine phosphatase | P54829 | recombinant STEP, OMFP fluorogenic substrate, fluorescence | AID 588621 | inhibition, % at 20 µM | hit rate 0.25% among 360,000;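 active means inhibition at 20 µM, scaled per plate between control wells, above about 37%, limit read from the data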
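Assay system: isolated STEP enzyme. Buffer or medium: pH 6.0 Bis-Tris with DTT and Tween 20. Also added: fluorogenic phosphatase substrate OMFP at 25 µM final. Dosing: 20 µM, 1% DMSO. Timing: 20 min reaction, room temperature, in the dark. Measured by: fluorescence intensity, excitation 480 nm, emission 540 nm. Evaluation: normalized % inhibition.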
FAS-TE inh – blocks the thioesterase domain of human fatty acid synthase; P49327; recombinant FAS-TE, OMFH fluorogenic substrate, fluorescence endpoint; inhibition, % at 15 µM; hit rate 0.67% among 360,000; AID 602261;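 active means compounds whose normalised, plate-corrected inhibition of enzyme fluorescence in the single-dose primary screen is 50% or more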
Scp1 inh – Scp-1 (human) phosphatase inhibition | Recombinant Scp1, phosphopeptide, malachite green phosphate absorbance | hit rate 0.88% among 340,000 | inhibition, % at 20 µM | Q9GZU7;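 active means inhibition above about 50% at 20 µM, limit read from the data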
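Material: truncated SCP-1 phosphatase (76-261aa) / Buffer or medium: 50 mM Tris acetate pH 5.5, 0.005% Tween-20, 10 mM MgCl2 / Compound dosing: one concentration, 20 µM, with 1.0% DMSO / Incubation: 45 min room-temperature reaction, 5 min colour, 30 min stabiliser / Detection: colorimetric free-phosphate detection, absorbance 630 nm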
FAS-TE inh conf – FAS thioesterase (human) inhibition, confirmation; shares compounds with FAS-TE inh; recombinant FAS-TE, OMFH fluorogenic substrate, fluorescence; inhibition, % at 15 µM; hit rate 45% among 2,300; AID 624325;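 active means compounds inhibiting the enzyme by at least 50% at 15 µM in any one of the replicates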
Hits are given with their value; 0 = inactive; - = not tested or not shown.

SMILES | LMPTP block | SUMO1-SIM PPI | STEP block | FAS-TE inh | Scp1 inh | FAS-TE inh conf
CC(C)(C)n1ncc2c(=O)n(Cc3cc(F)c(Cl)cc3Cl)cnc21 | 0 | 0 | 0 | 52 | 0 | 0
COc1ccc(C2=Nc3ccccc3N(C(=O)c3ccc4ncccc4c3)C2C(=O)NC2CCCC2)cc1 (configuration not stated) | 0 | 0 | - | - | - | -
O=C(CSc1nc2nc(-c3cccs3)cc(C(F)(F)F)c2c(=O)[nH]1)Nc1c(F)c(F)c(F)c(F)c1F | 0 | 0 | 0 | 50 | 0 | 0
Cc1ccc(NC(=O)C2(C)CCN2Cc2cccc3c2OCO3)cc1O (configuration not stated) | 0 | 0 | 0 | 0 | - | -
Cc1ccc(/C=C2\SC(=S)N(Cc3ccccc3)C2=O)o1 | 0 | 0 | 0 | 0 | 0 | -
COc1cccc2cc(-c3nc4ccccc4[nH]3)c(=O)oc12 | 0 | 0 | 0 | 0 | 0 | -
CCOC(=O)CC1(NC(=O)C2CCC(=O)N(Cc3ccccc3F)C2)CCCCC1 (configuration not stated) | 0 | 0 | 0 | 0 | 0 | -
CC(C)C(NC(=O)C12CC3CC(CC(C3)C1)C2)C(=O)N/N=C/C1=C(N2CCOCC2)C(=C\c2cccc([N+](=O)[O-])c2)/CC1 (configuration not stated) | 0 | 0 | 0 | 64 | 0 | 0
Cc1nc2ccc([N+](=O)[O-])cc2c(=O)n1Cc1ccc([N+](=O)[O-])cc1 | 0 | 0 | 0 | 59.1 | 0 | 63.2
Cc1cccc(-c2nnc(SCC(=O)NCc3ccc4c(c3)OCO4)n2C)c1 | 0 | 0 | 0 | 0 | 0 | -
O=C1N[C@@H](Cc2ccccc2)C(=O)N2[C@H]1C[C@]1([C@]34C[C@H]5C(=O)N[C@@H](Cc6ccccc6)C(=O)N5[C@H]3N(S(=O)(=O)c3ccccc3)c3ccccc34)c3ccccc3N(S(=O)(=O)c3ccccc3)[C@H]21 | 0 | 0 | 0 | 77 | 0 | 0
CCCCNC(=O)CCC(=O)Nc1ccc2nc(N3CCC(C)CC3)cc(C)c2c1 | 0 | 0 | 0 | 60 | 0 | 0
CC1=C(C(=O)Nc2nc3ccccc3s2)C(c2ccco2)C(C#N)=C(SCC(=O)NC2CCCCC2)N1 (configuration not stated) | 0 | 0 | 0 | 76.7 | 0 | 0
Cc1ccc(-c2cc(C(F)F)n3ncc(C(=O)N4CCc5ccccc5C4)c3n2)cc1 | 0 | 0 | 0 | 53 | 0 | 0
CN(C(=O)COC(=O)c1cc([N+](=O)[O-])ccc1N1CCCC1)C1CCS(=O)(=O)C1 (configuration not stated) | 0 | 0 | 0 | 0 | 0 | -
N#Cc1cc2ccc(N3CCOCC3)cc2cc1C#N | 0 | 44 | 0 | 74 | 0 | 62
COc1ccc(-c2c(C#N)sc(C(N)=O)c2-c2ccc(OC)cc2)cc1 | 0 | 0 | 0 | 60 | 0 | 0
COc1ccc([N+](=O)[O-])cc1NC(=O)CSc1ccccc1 | 0 | 0 | 0 | 0 | 0 | -
COC(=O)N1C(=O)[C@](Cc2ccccc2)(c2ccccc2)N1C(=O)OC | 0 | 0 | 0 | 62.8 | 0 | 75.3
O=C(O)Cn1cc(/C=N/NC(=O)c2cc3cc(Br)ccc3o2)c2ccccc21 | 0 | 0 | 0 | 0 | 0 | -
Cc1ccc(C(=O)c2cnc3cc4c(cc3c2S(=O)(=O)c2ccccc2)OCCO4)cc1 | 0 | 0 | 0 | 72 | 0 | 0
O=C(Cn1cnc2cc([N+](=O)[O-])ccc2c1=O)N(Cc1ccccc1)C1CCS(=O)(=O)C1 (configuration not stated) | 0 | 0 | 0 | 57 | 0 | 0
COC(=O)c1ccc(C)c(NC(=O)CCSc2ccc(C)cc2)c1 | 0 | 0 | 0 | 0 | 0 | -
O=C(/C=C/[C@H]1O[C@@H](n2ccc(=O)[nH]c2=O)[C@H](O)[C@@H]1O)NCCCc1ccccc1 | 0 | 0 | 0 | 0 | - | -
COc1ccc([N+](=O)[O-])cc1NC(=O)Cc1ccc(C)cc1 | 0 | 0 | 0 | 0 | 0 | -
CN1CCN(c2nc3ccccn3c(=O)c2/C=C(\C#N)S(=O)(=O)c2ccc(Cl)cc2)CC1 | 0 | 0 | 0 | 0 | 0 | -
CC1CCN(S(=O)(=O)c2ccc3c(c2)c(=O)c(C(=O)NCc2cccs2)cn3C)CC1 | 0 | 0 | 0 | 65.0 | 0 | 0
CC(=O)Nc1ccc(C=NNc2ccc([N+](=O)[O-])cc2S(=O)(=O)Nc2ccccc2C(=O)O)cc1 | 0 | 0 | 0 | 0 | 0 | -
Cc1cc(C)c2c(c1)-c1c(ssc1=S)C(C)(C)N2C(=O)CN1C(=O)c2ccccc2C1=O | 0 | 0 | 0 | 63 | 0 | 0
COCCn1c(-c2ccc(Cl)cc2Cl)nc2c(c(=O)c3ccccc3n2C)c1=O | 0 | 0 | 0 | 0 | 0 | -

Screening data (PubChem BioAssay)
